Measured values pooled from the literature.
Target: Cannabinoid receptor 1 (CNR1, Homo sapiens, UniProt P21554)

SMILES | observed | mode | technique | cell line | tested at | measurement | value
c1ccc(C(NCCNC(c2ccccc2)c2ccccc2)c2ccccc2)cc1 | cell-free assay |  |  |  | 10 µM | inhibition | 102%
N#Cc1c(Oc2cccc(OS(=O)(=O)CCCC(F)(F)F)c2)cccc1C(F)(F)F | calcium signal | agonist | fluorescence | CHO |  | Emax | 39%
CCOC(=O)C(CC)(CCCSCCOCCOCCNc1ccc([N+](=O)[O-])c2nonc12)NC(=O)c1ccc(C2CC2)c(Cc2ccc(F)cc2)n1 (racemic) | cAMP | agonist |  |  |  | Emax | 126%
COc1ccc(S(=O)(=O)N2CCCCC2)cc1C | ligand displacement |  | radioligand |  | 10 µM | inhibition | < 30%
CCN(CC)CCCC[C@H](NC(=O)[C@H](CC(C)C)NC(=O)[C@H](C)NC(=O)[C@H](Cc1ccccc1)NC(=O)c1ccc(C(C)(C)C)cc1)C(=O)N[C@@H](CO)C(=O)OC | ligand displacement |  | radioligand |  | 10 µM | remaining binding | 113%
O=C1N=C(N2CCCCN2)S/C1=C\c1ccc(F)cc1O | ligand displacement |  | radioligand |  | 10 µM | inhibition | < 10%
CC(C)C(NC(=O)c1nn(Cc2ccc(F)cc2)c2ccccc12)C(N)=O (centres unmarked) | calcium signal | agonist | fluorescence |  |  | Emax | 120%
CN(CCN1CCC(OC(=O)Nc2ccccc2-c2ccccc2)CC1)C(=O)c1ccc(CN2CCC(C(N)=O)CC2)cc1 | ligand displacement |  | radioligand |  | 1 µM | inhibition | -3%
COCc1c(-c2cc3cc(C)cc(OC)c3s2)c2c(N)ncnn2c1CN1CCNC(=O)C1 | ligand displacement |  | radioligand |  | 10 µM | inhibition | 26%
Clc1ccc2c(C3CCN(CCc4c[nH]c5ccccc45)CC3)c[nH]c2c1 | ligand displacement |  | radioligand |  | 10 µM | inhibition | -27%
CC(C)N1CCC[C@H]1CNC(=O)c1cn(C2CCCC2)c(=O)c2c1c1ccccc1n2C | ligand displacement |  | radioligand |  | 10 µM | inhibition | 48%
